Results as given in ChEMBL document CHEMBL4033721, “Design, synthesis and evaluation of indole-2-carboxamides with pan anti-mycobacterial activity” (Bioorg Med Chem, 2017).
≈ marks a conversion by molar mass, not a printed value.

Tested on: Mycobacteroides abscessus
Assay: Antimycobacterial activity against Mycobacterium abscessus ATCC 19977 after 8 days by resazurin microtiter based colorimetric assay
Type: functional
Conditions: ATCC 19977, 192 h
Summary of the method: (§1)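 Resazurin microtiter plate MIC, read by visual scan for growth, in Mueller Hinton II broth. Strains include clinical isolates of M. abscessus complex, M. chelonae, M. avium, M. intracellulare, M. xenopi, P. aeruginosa PAO-1 and S. aureus ATCC 25923.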

| Structure (SMILES) | MIC [µg/mL] |
| --- | --- |
| Cc1cc(C)c2cc(C(=O)NCc3cccc(Cl)c3)[nH]c2c1 | > 32 |
| CCCCCCCCNC(=O)c1cc2ccccc2[nH]1 | > 32 |
| CCCCCCCNC(=O)c1cc2ccccc2[nH]1 | > 32 |
| O=C(NCc1cccc(Cl)c1)c1cc2ccccc2[nH]1 | > 32 |
| Cc1cc(C)c2cc(C(=O)NC(C)C34CC5CC(CC(C5)C3)C4)[nH]c2c1 (centres undefined) | 16 (≈ 45.6 µM) |
| O=C(NC1CCCCCCC1)c1cc2ccccc2[nH]1 | > 32 |

Tested on: Mycobacteroides abscessus
Assay: Antimycobacterial activity against Mycobacterium abscessus isolate DCI 21 after 8 days by resazurin microtiter based colorimetric assay
Type: functional
Conditions: isolate DCI 21, 192 h
Summary of the method: as §1

| Structure (SMILES) | MIC [µg/mL] |
| --- | --- |
| Cc1cc(C)c2cc(C(=O)NCc3cccc(Cl)c3)[nH]c2c1 | > 32 |
| CCCCCCCCNC(=O)c1cc2ccccc2[nH]1 | > 32 |
| CCCCCCCNC(=O)c1cc2ccccc2[nH]1 | > 32 |
| O=C(NCc1cccc(Cl)c1)c1cc2ccccc2[nH]1 | > 32 |
| Cc1cc(C)c2cc(C(=O)NC(C)C34CC5CC(CC(C5)C3)C4)[nH]c2c1 (centres undefined) | > 32 |
| O=C(NC1CCCCCCC1)c1cc2ccccc2[nH]1 | > 32 |

Tested on: not listed separately
Assay: Antimycobacterial activity against Mycobacterium massiliense isolate CIP108297 after 8 days by resazurin microtiter based colorimetric assay
Type: functional, Mycobacterium abscessus subsp. massiliense
Conditions: Mycobacteroides abscessus, isolate CIP108297, 192 h
Summary of the method: as §1

| Structure (SMILES) | MIC [µg/mL] |
| --- | --- |
| Cc1cc(C)c2cc(C(=O)NCc3cccc(Cl)c3)[nH]c2c1 | > 32 |
| CCCCCCCCNC(=O)c1cc2ccccc2[nH]1 | > 32 |
| CCCCCCCNC(=O)c1cc2ccccc2[nH]1 | > 32 |
| O=C(NCc1cccc(Cl)c1)c1cc2ccccc2[nH]1 | > 32 |
| Cc1cc(C)c2cc(C(=O)NC(C)C34CC5CC(CC(C5)C3)C4)[nH]c2c1 (centres undefined) | 8 (≈ 22.8 µM) |
| O=C(NC1CCCCCCC1)c1cc2ccccc2[nH]1 | > 32 |

Tested on: not listed separately
Assay: Antimycobacterial activity against Mycobacterium massiliense isolate CRM0019 after 8 days by resazurin microtiter based colorimetric assay
Type: functional, Mycobacterium abscessus subsp. massiliense
Conditions: Mycobacteroides abscessus, isolate CRM0019, 192 h
Summary of the method: as §1

| Structure (SMILES) | MIC [µg/mL] |
| --- | --- |
| Cc1cc(C)c2cc(C(=O)NCc3cccc(Cl)c3)[nH]c2c1 | > 32 |
| CCCCCCCCNC(=O)c1cc2ccccc2[nH]1 | > 32 |
| CCCCCCCNC(=O)c1cc2ccccc2[nH]1 | > 32 |
| O=C(NCc1cccc(Cl)c1)c1cc2ccccc2[nH]1 | > 32 |
| Cc1cc(C)c2cc(C(=O)NC(C)C34CC5CC(CC(C5)C3)C4)[nH]c2c1 (centres undefined) | 8 (≈ 22.8 µM) |
| O=C(NC1CCCCCCC1)c1cc2ccccc2[nH]1 | 32 (≈ 118 µM) |

Tested on: not listed separately
Assay: Antimycobacterial activity against Mycobacterium bolletii ATCC 14472 after 8 days by resazurin microtiter based colorimetric assay
Type: functional
Conditions: Mycobacteroides abscessus, ATCC 14472, 192 h
Summary of the method: as §1

| Structure (SMILES) | MIC [µg/mL] |
| --- | --- |
| Cc1cc(C)c2cc(C(=O)NCc3cccc(Cl)c3)[nH]c2c1 | > 32 |
| CCCCCCCCNC(=O)c1cc2ccccc2[nH]1 | > 32 |
| CCCCCCCNC(=O)c1cc2ccccc2[nH]1 | > 32 |
| O=C(NCc1cccc(Cl)c1)c1cc2ccccc2[nH]1 | > 32 |
| Cc1cc(C)c2cc(C(=O)NC(C)C34CC5CC(CC(C5)C3)C4)[nH]c2c1 (centres undefined) | 16 (≈ 45.6 µM) |
| O=C(NC1CCCCCCC1)c1cc2ccccc2[nH]1 | 32 (≈ 118 µM) |

Tested on: Mycobacteroides chelonae
Assay: Antimycobacterial activity against Mycobacterium chelonae ATCC 35752 after 8 days by resazurin microtiter based colorimetric assay
Type: functional
Conditions: ATCC 35752, 192 h
Summary of the method: as §1

| Structure (SMILES) | MIC [µg/mL] |
| --- | --- |
| Cc1cc(C)c2cc(C(=O)NCc3cccc(Cl)c3)[nH]c2c1 | > 32 |
| CCCCCCCCNC(=O)c1cc2ccccc2[nH]1 | > 32 |
| CCCCCCCNC(=O)c1cc2ccccc2[nH]1 | > 32 |
| O=C(NCc1cccc(Cl)c1)c1cc2ccccc2[nH]1 | > 32 |
| Cc1cc(C)c2cc(C(=O)NC(C)C34CC5CC(CC(C5)C3)C4)[nH]c2c1 (centres undefined) | 16 (≈ 45.6 µM) |
| O=C(NC1CCCCCCC1)c1cc2ccccc2[nH]1 | > 32 |

Tested on: Mycobacterium tuberculosis
Assay: Antimycobacterial activity against Mycobacterium tuberculosis H37Rv MC2-6206 after 8 days by resazurin microtiter based colorimetric assay
Type: functional
Conditions: H37Rv MC2-6206, 192 h
Summary of the method: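 MIC was measured by resazurin microtiter colorimetric assay with visual growth scoring. Medium was 7H9-ADC–0.05% tyloxapol with 0.2% casaminoacids, 48 µg/ml pantothenate and 50 µg/ml L-leucine.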

| Structure (SMILES) | MIC [µg/mL] |
| --- | --- |
| Cc1cc(C)c2cc(C(=O)NCc3cccc(Cl)c3)[nH]c2c1 | > 5 |
| CCCCCCCCNC(=O)c1cc2ccccc2[nH]1 | > 10 |
| CCCCCCCNC(=O)c1cc2ccccc2[nH]1 | > 10 |
| O=C(NCc1cccc(Cl)c1)c1cc2ccccc2[nH]1 | > 5 |
| Cc1cc(C)c2cc(C(=O)NC(C)C34CC5CC(CC(C5)C3)C4)[nH]c2c1 (centres undefined) | 0.31 (≈ 0.884 µM) |
| O=C(NC1CCCCCCC1)c1cc2ccccc2[nH]1 | 0.39 (≈ 1.44 µM) |

Tested on: Mycolicibacterium smegmatis
Assay: Antimycobacterial activity against Mycobacterium smegmatis isolate MC2 155 after 8 days by resazurin microtiter based colorimetric assay
Type: functional
Conditions: str. MC2 155, 192 h

| Structure (SMILES) | MIC [µg/mL] |
| --- | --- |
| Cc1cc(C)c2cc(C(=O)NCc3cccc(Cl)c3)[nH]c2c1 | > 20 |
| CCCCCCCCNC(=O)c1cc2ccccc2[nH]1 | > 25 |
| CCCCCCCNC(=O)c1cc2ccccc2[nH]1 | > 25 |
| O=C(NCc1cccc(Cl)c1)c1cc2ccccc2[nH]1 | > 20 |
| Cc1cc(C)c2cc(C(=O)NC(C)C34CC5CC(CC(C5)C3)C4)[nH]c2c1 (centres undefined) | > 20 |
| O=C(NC1CCCCCCC1)c1cc2ccccc2[nH]1 | 25 (≈ 92.5 µM) |

Tested on: Mycobacterium avium
Assay: Antimycobacterial activity against Mycobacterium avium isolate 104 after 8 days by resazurin microtiter based colorimetric assay
Type: functional
Conditions: isolate 104, 192 h
Summary of the method: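 M. avium 104 MICs were read by resazurin microtiter colorimetric assay in 96-well plates, with growth scored visually, in Mueller Hinton II medium.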

| Structure (SMILES) | MIC [µg/mL] |
| --- | --- |
| Cc1cc(C)c2cc(C(=O)NC(C)C34CC5CC(CC(C5)C3)C4)[nH]c2c1 (centres undefined) | > 32 |
| O=C(NC1CCCCCCC1)c1cc2ccccc2[nH]1 | > 32 |

Tested on: Mycobacterium avium-intracellulare
Assay: Antimycobacterial activity against Mycobacterium avium-intracellulare isolate 1956 after 8 days by resazurin microtiter based colorimetric assay
Type: functional
Conditions: isolate 1956, 192 h
Summary of the method: as §1

| Structure (SMILES) | MIC [µg/mL] |
| --- | --- |
| Cc1cc(C)c2cc(C(=O)NC(C)C34CC5CC(CC(C5)C3)C4)[nH]c2c1 (centres undefined) | > 32 |
| O=C(NC1CCCCCCC1)c1cc2ccccc2[nH]1 | > 32 |

Tested on: Mycobacterium xenopi
Assay: Antimycobacterial activity against wild type Mycobacterium xenopi isolate 4042 after 8 days by resazurin microtiter based colorimetric assay
Type: functional
Conditions: isolate 4042, 192 h
Summary of the method: as §1

| Structure (SMILES) | MIC [µg/mL] |
| --- | --- |
| Cc1cc(C)c2cc(C(=O)NC(C)C34CC5CC(CC(C5)C3)C4)[nH]c2c1 (centres undefined) | > 32 |
| O=C(NC1CCCCCCC1)c1cc2ccccc2[nH]1 | 2 (≈ 7.4 µM) |
